Sampled rows, rich in hits. Any-hit rate of the full collection: about 11%.
Diaph inh CS: diaphorase inhibition or chemical oxidation counter-screen; diaphorase resazurin-to-resorufin fluorescence, NADH, 16 min; bacterial (C. kluyveri) enzyme, not human; inhibition, % at 20 µM; actives 0.69% (n = 190,000); AID 1217;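 active = primary screen inhibition at 20 µM above a set limit, cut at about 50% in these data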;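 also: plate controls were DMSO with full reaction for no effect and wells lacking NADH for full effect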
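Assay system: diaphorase enzyme from Clostridium kluyveri. Quantity: enzyme working solution with 0.14 U/mL diaphorase. Schedule: reaction incubation of 16 min at room temperature. Technique: resorufin fluorescence, excitation 544 nm, emission 590 nm. Controls: No-NADH positive control and DMSO neutral control.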
L major viab: reduces viability of Leishmania major promastigotes; resazurin fluorescence viability; inhibition, % at 10 µM; actives 9% (n = 200,000);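 also: promastigotes grown with compound for 44 hours at 28 °C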
WT yeast gro inh: growth inhibition of WT yeast, mitochondrial fusion screen. mitochondrial fusion phenotypic screen, WT strain. inhibition, % at 10 µM. actives 2.1% (n = 190,000). AID 1362; in the data active = inhibition above about 58%; tested in S. cerevisiae
Diaphorase act: diaphorase activation or chemical reduction counter-screen; Diaphorase/resazurin coupled assay, resorufin fluorescence, 16 min; active compounds read high; 1 = vehicle wells, 0 = NADH-free wells; activation factor at 20 µM; actives 0.005% (n = 190,000); AID 1229;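 active = diaphorase activity raised at least twofold by the compound at 20 µM; inactive = activation factor below 2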
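Material: purified diaphorase enzyme from Clostridium kluyveri / Medium: HEPES pH 7.4 buffer with MgCl2 and Tween 20 / Schedule: enzyme reaction of 16 min at room temperature / Measured by: resorufin fluorescence, excitation 544 nm, emission 590 nm / Evaluation: rise in resorufin formation, marking diaphorase activation or chemical reduction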
G6PDH counter: inhibits Leuconostoc G6PDH, flagging false hits in G6PDH-based assays | inhibition, % at 5 µM | actives 0.12% (n = 200,000) | Purified L. mesenteroides G6PDH, diaphorase/resazurin coupled fluorescence, 45 min
Starred values were filed as active, the others as inactive; x = no result given. Rule as the data show it, unless noted: active = inhibition above about 50%; inactive = the rest.

SMILES | Diaph inh CS | L major viab | WT yeast gro inh | Diaphorase act | G6PDH counter
N#CCCn1cc(C(=O)Nc2ccccc2Br)c(-c2ccc([N+](=O)[O-])cc2)n1 | 6 | -1 | -1 | 0.9 | -4
COc1ccc(OC)c(NP(=O)(Oc2ccc(Cl)cc2)Oc2ccc(Cl)cc2)c1 | 26 | 7 | 55 | 0.7 | -12
CCCCn1c(C)c(C(=O)O)c2cc(OC)ccc21 | 10 | -6 | -15 | 0.9 | 9
C=CCN(CC#CCOc1ccccc1OC)CC=C | -1 | 4 | -4 | 1 | 4
O=C1/C(=C\c2cc3c(cc2Cl)OCO3)N2CCC1CC2 | 43 | 73* | -16 | 0.6 | 20
O=C(Cn1c(=O)n(CC2CS2)c2ccccc21)N1CCCCCC1 (stereo unspecified) | 10 | -3 | -10 | 0.9 | 11
CN(C)c1ccc(/C=C/[N+](=O)[O-])cc1 | 2 | 32 | -3 | 1 | 18
C=CCN1C(=O)/C(=C/c2cc(C)n(-c3cccnc3)c2C)C(=O)NC1=S | 36 | 99* | -2 | 0.6 | 12
Cc1ccc(Cl)cc1N1CCN(CCN)CC1 | -2 | 100* | 1 | 1 | 1
O=C1C2CCN(CC2)C1Cc1ccccc1O (stereo unspecified) | -3 | -6 | 4 | 1 | 3
O=C(COc1ccc(Cl)cc1)N1CCN(Cc2ccc([N+](=O)[O-])cc2)CC1 | 22 | 67* | 31 | 0.8 | 2
CC(C)NC(=O)Cn1cc(C(=O)c2ccccc2F)c2ccccc21 | 4 | -2 | -9 | 1 | 4
C=CCN1C(=O)NC(=O)/C(=C/C=C/c2ccccc2)C1=O | 3 | 100* | -8 | 1 | 5
CCOC(=O)C1(CCOc2ccccc2)CCN(C2Cc3ccccc3C2)CC1 | 15 | 88* | 30 | 0.9 | 10
CCCCCCCCCOc1ccc2[nH]cc(CCN)c2c1 | -227 | x | 97* | 3.3* | 0
O=c1[nH]c(=O)n(CCc2ccccc2)c(O)c1C=NCc1ccc2c(c1)OCO2 | 2 | -2 | 4 | 1 | 1
Cc1oc(-c2ccccc2)nc1CN1C(=O)CN=C(c2ccccc2)c2ccccc21 | 8 | 9 | 58* | 0.9 | 18
O=[N+]([O-])c1cccc(CN2CCN(Cc3ccc(Cl)cc3)CC2)c1 | 0 | 85* | 26 | 1 | 6
CN1CCN(C(=O)COc2ccc(Oc3ccccc3)cc2)CC1 | 6 | -7 | -2 | 0.9 | 2
Nc1ccccc1C(=O)OCc1ccc([N+](=O)[O-])cc1 | 8 | -6 | -39 | 0.9 | 9
Nc1c2c(nc3sc4c(c13)CCCC4)CCCC2 | 7 | 92* | 76 | 0.9 | 16
CNP1(NC)=NC(C(F)(F)F)=NC(C(F)(F)F)=N1 | 3 | -6 | -8 | 1 | 0
Cc1ccc(C(=O)N[C@@H](C)CN2C3=NC[C@@H](Cc4ccccc4)N3C[C@H]2Cc2ccc(O)cc2)cc1Br | -11 | 52* | -6 | 1.1 | 10
COc1ccccc1CCNC1CCC(C(C)(C)C)CC1 (stereo unspecified) | 0 | 100* | 13 | 1 | 10
COc1ccc(C2SCC(=O)Nc3c2c(C)nn3-c2ccccc2)cc1OC (stereo unspecified) | 10 | 62* | -13 | 0.9 | 6
SMILES | Diaph inh CS | L major viab | WT yeast gro inh | Diaphorase act | G6PDH counter
ON1C2CCCCC2N(O)C1c1ccccc1F (stereo unspecified) | 12 | -1 | -4 | 0.9 | 1
COc1ccc(CCNC(C)CCc2ccc(OC)cc2)cc1 (stereo unspecified) | -5 | 93* | -5 | 1.1 | 7
Cc1ccsc1C(=O)C1CCCN(Cc2cnn(C)c2)C1 (stereo unspecified) | 15 | 34 | 9 | 0.9 | 1
COc1ccc(C2SCC(=O)Nc3c2c(C)nn3C2CCOC(C)(C)C2)cc1OC (stereo unspecified) | 6 | -3 | 2 | 0.9 | 15
CCn1cc(CN2CCCC(C(=O)c3sccc3C)C2)cn1 (stereo unspecified) | 21 | 54* | -1 | 0.8 | 12
CCOC(C(=O)OCCC[N+](C)(CC)CC)(c1ccccc1)c1ccccc1 | 6 | 5 | 9 | 0.9 | 3
Fc1ccccc1CCNCc1cccc2ccccc12 | -1 | 77* | 12 | 1 | 14
Cc1ccsc1C(=O)C1CCCN(Cc2cc(C(C)C)n[nH]2)C1 (stereo unspecified) | 18 | 3 | -10 | 0.8 | 14
Cc1cccn2c(=O)c3c(nc12)N1CCc2ccccc2C1C1(C3)C(=O)NC(=O)N(C)C1=O (stereo unspecified) | 32 | 50* | -6 | 0.7 | 2
CCCCN1C(=O)NC(=O)C2(Cc3c(nc4c(C)cccn4c3=O)N3CCc4ccccc4C32)C1=O (stereo unspecified) | 42 | 96* | 72* | 0.6 | -38
Cn1c(O)c(/C=N/c2ccccn2)c(=O)n(C)c1=O | 16 | -4 | -3 | 0.8 | 4
COc1cc(NC(=O)CN2C3CCC2CC(O)(c2cccnc2)C3)cc(OC)c1 (stereo unspecified) | 5 | 93* | 43 | 0.9 | 7
Cc1cccnc1-n1c(C)nc2ccccc2c1=O | 7 | -5 | -17 | 0.9 | 24
Cc1ccccc1CN1CCNCC1 | -1 | -3 | -3 | 1 | 5
CCCC1COC(Cn2cncn2)(c2ccc(Cl)cc2Cl)O1 (stereo unspecified) | 16 | 92* | 11 | 0.8 | 7
COc1ccc(CNC(C)Cc2cccs2)cc1 (stereo unspecified) | -13 | 77* | 0 | 1.1 | 3
CCCCn1c(O)c(/C(CC)=N/N2CCCCC2c2cccnc2)c(=O)[nH]c1=S (stereo unspecified) | 24 | 34 | 59* | 0.8 | 5
Cc1ncc(CN2CCCC(C(=O)c3cccc(OC(C)C)c3)C2)s1 (stereo unspecified) | 28 | 89* | 18 | 0.7 | 5
CCOC(=O)C1=C(C)OC(N)=C(C(=O)OCC)C12C(=O)Nc1ccc(Br)cc12 (stereo unspecified) | 13 | 51* | 14 | 0.9 | -5
CCOC(=O)C(O)(c1ccc(N(CC)C(=O)COc2ccccc2)cc1)C(F)(F)F (stereo unspecified) | 16 | 65* | -2 | 0.8 | 12
Cc1c(NP(=O)(C(C)(C)C)C(C)(C)C)c(=O)n(-c2ccccc2)n1C | 15 | -5 | 10 | 0.9 | 2
O=C1NC(=O)C(CCc2ccncc2)(c2ccccc2)C(=O)N1 | 8 | -5 | -3 | 0.9 | 6
Cc1ccc(-n2c(O)c(C=Nc3ccc(Br)cn3)c(=O)[nH]c2=O)cc1 | 18 | -5 | -6 | 0.8 | 1
Nc1c2c(nc3sc4c(c13)CCCC4)CCCCC2 | 0 | 77* | -3 | 1 | -8
CCN(CC)CCCOC(=O)C(OC)(c1ccccc1)c1ccccc1 | 20 | 100* | 4 | 0.8 | 0
CCOC(=O)C(O)(c1ccc(N(C)C(=O)COc2ccccc2)cc1)C(F)(F)F (stereo unspecified) | x | 25 | x | x | x
